Active and inactive are the calls of the source. The calls are words filed in the database; no cut-off is given here.
Tests used:
[1] = biological target: T1, Peroxisome proliferator-activated receptor gamma (Mus musculus, UniProt P37238); assay: Agonist activity at PPARgamma in mouse 3T3-L1 cells by IRBA; type: functional, cell-based
T1 sequence (P37238 whole entry): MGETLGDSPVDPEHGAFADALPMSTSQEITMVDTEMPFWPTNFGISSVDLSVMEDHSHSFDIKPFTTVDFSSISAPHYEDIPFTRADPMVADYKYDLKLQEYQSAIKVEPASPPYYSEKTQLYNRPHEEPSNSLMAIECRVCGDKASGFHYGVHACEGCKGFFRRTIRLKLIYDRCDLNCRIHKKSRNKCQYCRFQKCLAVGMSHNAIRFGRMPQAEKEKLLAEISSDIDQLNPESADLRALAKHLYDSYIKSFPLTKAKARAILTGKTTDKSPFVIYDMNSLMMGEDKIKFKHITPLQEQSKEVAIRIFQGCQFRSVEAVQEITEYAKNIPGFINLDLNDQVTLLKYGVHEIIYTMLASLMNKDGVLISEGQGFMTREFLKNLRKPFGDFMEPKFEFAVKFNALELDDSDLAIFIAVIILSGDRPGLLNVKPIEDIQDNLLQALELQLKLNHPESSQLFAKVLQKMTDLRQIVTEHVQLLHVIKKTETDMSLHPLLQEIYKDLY

[2] = biological target: T2, Peroxisome proliferator-activated receptor alpha (Homo sapiens, UniProt Q07869); assay: Agonist activity at human PPARalpha by FRET assay; type: functional
T2 sequence (Q07869 whole entry): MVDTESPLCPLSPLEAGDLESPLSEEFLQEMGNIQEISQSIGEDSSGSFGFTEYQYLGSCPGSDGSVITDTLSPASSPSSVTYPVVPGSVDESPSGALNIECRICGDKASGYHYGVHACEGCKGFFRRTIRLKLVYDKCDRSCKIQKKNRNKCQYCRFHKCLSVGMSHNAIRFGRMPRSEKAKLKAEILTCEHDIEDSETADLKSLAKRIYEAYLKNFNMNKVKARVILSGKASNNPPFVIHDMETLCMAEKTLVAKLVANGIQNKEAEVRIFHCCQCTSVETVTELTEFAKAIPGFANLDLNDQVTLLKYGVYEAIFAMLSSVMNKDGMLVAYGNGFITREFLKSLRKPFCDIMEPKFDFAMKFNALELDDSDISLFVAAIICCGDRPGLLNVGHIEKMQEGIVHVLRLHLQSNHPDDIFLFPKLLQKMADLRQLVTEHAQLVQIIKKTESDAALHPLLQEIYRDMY
Procedure, shortened: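 Human PPARα ligand-binding domain (GST-tagged) incubated with compound, europium-labeled anti-GST antibody, biotinylated coactivator-binding peptide and streptavidin-APC. FRET read at excitation 340 nm, emission 615 and […]. Means of at least two experiments.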

[3] = biological target: T3, Peroxisome proliferator-activated receptor delta (Homo sapiens, UniProt Q03181); assay: Agonist activity at human PPARdelta by FRET assay; type: functional
T3 sequence (Q03181 whole entry): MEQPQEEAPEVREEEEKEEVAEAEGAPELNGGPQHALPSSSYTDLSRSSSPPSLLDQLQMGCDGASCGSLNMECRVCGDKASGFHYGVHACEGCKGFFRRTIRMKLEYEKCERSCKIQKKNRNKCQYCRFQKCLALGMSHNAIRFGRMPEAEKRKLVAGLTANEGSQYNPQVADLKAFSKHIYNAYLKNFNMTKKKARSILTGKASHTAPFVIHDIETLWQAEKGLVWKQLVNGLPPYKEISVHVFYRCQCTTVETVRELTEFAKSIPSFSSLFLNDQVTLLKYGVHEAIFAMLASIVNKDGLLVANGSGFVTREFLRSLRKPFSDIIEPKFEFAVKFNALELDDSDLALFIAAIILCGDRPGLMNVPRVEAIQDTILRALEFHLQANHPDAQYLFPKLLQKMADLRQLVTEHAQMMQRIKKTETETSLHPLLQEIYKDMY

[4] = biological target: T4, Peroxisome proliferator-activated receptor delta (Mus musculus, UniProt P35396); assay: Activity at mouse PPARdelta expressed in CV1 cells by GAL4 transactivation assay; type: cell-based, CV-1
T4 sequence (P35396 whole entry): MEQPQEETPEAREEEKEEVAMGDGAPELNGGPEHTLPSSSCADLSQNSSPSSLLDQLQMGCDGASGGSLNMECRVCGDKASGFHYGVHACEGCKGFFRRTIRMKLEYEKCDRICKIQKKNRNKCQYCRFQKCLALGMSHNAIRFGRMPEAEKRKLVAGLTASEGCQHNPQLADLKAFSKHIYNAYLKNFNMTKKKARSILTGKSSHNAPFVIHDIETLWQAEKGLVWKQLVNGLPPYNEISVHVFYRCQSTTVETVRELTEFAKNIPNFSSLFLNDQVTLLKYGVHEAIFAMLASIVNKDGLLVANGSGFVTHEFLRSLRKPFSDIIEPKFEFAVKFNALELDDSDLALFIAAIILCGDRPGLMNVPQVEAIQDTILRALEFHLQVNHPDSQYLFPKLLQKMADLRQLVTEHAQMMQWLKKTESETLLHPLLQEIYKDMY
Procedure, shortened: (§1)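 GAL4 transactivation in CV-1 cells (2.8 × 10⁴ per well, grown overnight in 10% FBS medium). Cells transiently transfected (Lipofectamine/Plus) with Gal4/PPAR-LBD fusion, UAS/firefly luciferase and Renilla luciferase plasmids. After overnight culture in charcoal/dextran-treated 10% FBS medium, compound added for 24 h. Dual luciferase read-out; EC50 from dose–response curve; means of at least two experiments.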

[5] = Bioavailability in rat at 3 mg/kg, po; type: ADME, organism-based; details: in vivo
Mus musculus [6] = assay: Reduction of plasma glucose level in db/db mouse at 10 mg/kg, po after 7 days; type: functional, organism-based; design: dose 10 mg/kg
Procedure, shortened: (§2)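 Female db/db mice grouped by equal mean plasma glucose, then given compound orally once daily for 7 days in 0.5% methylcellulose in water; fed ad libitum. Plasma glucose measured about 24 h after the last dose. Percent change from drug = ((Tf/Ti)/(Vf/Vi) − 1) × 100, correcting for vehicle-group change.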

[7] = biological target: T2, Peroxisome proliferator-activated receptor alpha; assay: Activity at human PPARalpha expressed in CV1 cells by GAL4 transactivation assay; type: cell-based, CV-1; procedure, shortened: as §1
Mus musculus [8] = assay: Increase in HDL-cholesterol level in hApoA1 mouse at 30 mg/kg, po after 10 days
[9] = Cmax in rat at 3 mg/kg, po and 3 mg/kg, iv; type: ADME, organism-based; details: in vivo
[10] = biological target: T3, Peroxisome proliferator-activated receptor delta; assay: Activity at human PPARdelta expressed in CV1 cells by GAL4 transactivation assay; type: cell-based, CV-1; procedure, shortened: as §1
Rattus norvegicus [11] = assay: AUC in rat at 3 mg/kg, po; type: ADME, organism-based, Plasma; design: dose 3 mg/kg, route oral; details: in vivo
Mus musculus [12] = assay: Reduction of plasma glucose level in orally dosed db/db mouse after 7 days; type: functional; details: po, 168 h; procedure, shortened: as §2
[13] = Half life in rat at 3 mg/kg, po; type: ADME, organism-based; design: dose 3 mg/kg, route oral; details: in vivo
Rattus norvegicus [14] = assay: Reduction of glucose level in Zucker fa/fa rat at 10 mg/kg after 10 days; type: functional, organism-based; design: dose 10 mg/kg
Mus musculus [15] = assay: Reduction of triglycerides level in hApoA1 mouse at 30 mg/kg, po after 10 days; design: scale not given: the % may be the effect or the level left
[16] = biological target: T5, Peroxisome proliferator-activated receptor alpha (Mus musculus, UniProt P23204); assay: Activity at mouse PPARalpha expressed in CV1 cells by GAL4 transactivation assay; type: cell-based, CV-1; procedure, shortened: as §1
T5 sequence (P23204 whole entry): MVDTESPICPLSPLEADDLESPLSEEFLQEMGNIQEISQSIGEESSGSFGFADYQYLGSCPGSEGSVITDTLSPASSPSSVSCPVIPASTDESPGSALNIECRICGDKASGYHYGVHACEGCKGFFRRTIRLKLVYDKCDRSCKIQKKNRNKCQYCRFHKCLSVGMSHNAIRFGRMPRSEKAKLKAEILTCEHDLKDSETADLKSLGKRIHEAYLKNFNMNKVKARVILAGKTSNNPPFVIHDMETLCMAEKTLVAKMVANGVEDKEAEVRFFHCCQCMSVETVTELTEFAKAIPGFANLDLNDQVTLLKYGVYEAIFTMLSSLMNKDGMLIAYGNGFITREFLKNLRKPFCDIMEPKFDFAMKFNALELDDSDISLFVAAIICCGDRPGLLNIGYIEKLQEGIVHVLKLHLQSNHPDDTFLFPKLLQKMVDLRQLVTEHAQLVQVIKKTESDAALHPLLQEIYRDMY

CC(=O)c1ccc(-c2ncc(C)c(N(C)CCCOc3ccc4c(c3)CC[C@H]4CC(=O)O)n2)cc1
EC50 [1]: 237 nM | EC50 [2]: 6550 nM | EC50 [3]: 83 nM

CCc1ccc(-c2nc(C)cc(N(C)CCCOc3ccc4c(c3)CC[C@H]4CC(=O)O)n2)cc1
EC50 [1]: 600 nM | EC50 [2]: 920 nM | EC50 [3]: 11 nM

Cc1ccc(-c2ncc(C)c(N(C)CCCOc3ccc4c(c3)CC[C@H]4CC(=O)O)n2)cc1
EC50 [1]: 780 nM | EC50 [2]: 1150 nM | EC50 [3]: 9 nM

CCc1ccc(-c2nccc(N(C)CCCOc3ccc4c(c3)CC[C@H]4CC(=O)O)n2)cc1
EC50 [1]: 800 nM | EC50 [2]: 565 nM | EC50 [3]: 25 nM

CCc1csc(-c2ccc(OCCCOc3ccc4c(c3)CC[C@H]4CC(=O)O)nc2)n1
EC50 [1]: 264 nM | EC50 [2]: 421 nM | EC50 [3]: 3 nM

CCOc1csc(-c2ccc(OCCCOc3ccc4c(c3)CC[C@H]4CC(=O)O)nc2)n1
EC50 [1]: 411 nM | EC50 [2]: 807 nM | EC50 [3]: 3 nM

CCc1ccc(-c2ncc(CC)c(N(C)CCCOc3ccc4c(c3)CC[C@H]4CC(=O)O)n2)cc1
EC50 [1]: 950 nM | EC50 [2]: 120 nM | EC50 [3]: 2 nM

Cc1nc(-c2ccc(OCCCOc3ccc4c(c3)CC[C@H]4CC(=O)O)nc2)sc1C
EC50 [1]: 511 nM | EC50 [2]: 6780 nM | EC50 [3]: 5 nM

CC(=O)c1sc(-c2ccc(OCCCOc3ccc4c(c3)CC[C@H]4CC(=O)O)nc2)nc1C
IC50 [4]: 1390 nM | EC50 [1]: 35 nM | bioavailability [5]: 48% | Activity (Mus musculus [6]): Active | IC50 [7]: > 6000 nM | Activity (Mus musculus [8]): 22% | Cmax [9]: 2800 nM | IC50 [10]: 56 nM | EC50 [2]: 1390 nM | AUC (Rattus norvegicus [11]): 26 µM·h | ED50 (Mus musculus [12]): 6.7 mg/kg | half-life [13]: 5 h | Activity (Rattus norvegicus [14]): Active | EC50 [3]: 9 nM | Activity (Mus musculus [15]): -32%

Cc1cnc(-c2ccccc2)nc1N(C)CCCOc1ccc2c(c1)CC[C@H]2CC(=O)O
EC50 [1]: 678 nM | EC50 [2]: 6610 nM | EC50 [3]: 24 nM

Cc1cnc(-c2cccc(Cl)c2)nc1N(C)CCCOc1ccc2c(c1)CC[C@H]2CC(=O)O
EC50 [1]: 582 nM | EC50 [2]: 2370 nM | EC50 [3]: 23 nM

CCOc1ccc(-c2ncc(C)c(N(C)CCCOc3ccc4c(c3)CC[C@H]4CC(=O)O)n2)cc1
EC50 [1]: 161 nM | EC50 [2]: 3090 nM | EC50 [3]: 58 nM

Cc1cnc(-c2ccc(C(C)(C)C)cc2)nc1N(C)CCCOc1ccc2c(c1)CC[C@H]2CC(=O)O
EC50 [1]: 156 nM | EC50 [2]: 641 nM | EC50 [3]: 28 nM

CCOc1cccc(-c2ncc(C)c(N(C)CCCOc3ccc4c(c3)CC[C@H]4CC(=O)O)n2)c1
EC50 [1]: 6930 nM | EC50 [2]: 3540 nM | EC50 [3]: 7 nM

Cc1cnc(-c2ccc(Cl)cc2)nc1N(C)CCCOc1ccc2c(c1)CC[C@H]2CC(=O)O
EC50 [1]: 2800 nM | EC50 [2]: 1130 nM | EC50 [3]: 7 nM

Cc1cccc(-c2ncc(C)c(N(C)CCCOc3ccc4c(c3)CC[C@H]4CC(=O)O)n2)c1
EC50 [1]: 670 nM | EC50 [2]: 4390 nM | EC50 [3]: 41 nM

Cc1cnc(-c2ccc(F)cc2)nc1N(C)CCCOc1ccc2c(c1)CC[C@H]2CC(=O)O
EC50 [1]: 860 nM | EC50 [2]: 2120 nM | EC50 [3]: 7 nM

Cc1cnc(-c2ccc(C(C)C)cc2)nc1N(C)CCCOc1ccc2c(c1)CC[C@H]2CC(=O)O
IC50 [4]: 610 nM | EC50 [1]: 29 nM | IC50 [7]: 237 nM | IC50 [10]: 49 nM | IC50 [16]: 2530 nM | EC50 [2]: 990 nM | EC50 [3]: 34 nM

CCc1ccc(-c2ncc(C)c(N(C)CCCOc3ccc4c(c3)CC[C@H]4CC(=O)O)n2)cc1
IC50 [4]: 370 nM | EC50 [1]: 145 nM | IC50 [7]: 175 nM | IC50 [10]: 30 nM | IC50 [16]: 670 nM | EC50 [2]: 200 nM | EC50 [3]: 10 nM

CCc1ccc(-c2ncc(F)c(N(C)CCCOc3ccc4c(c3)CC[C@H]4CC(=O)O)n2)cc1
EC50 [1]: 360 nM | EC50 [2]: 425 nM | EC50 [3]: 16 nM

COc1ccc(-c2ncc(C)c(N(C)CCCOc3ccc4c(c3)CC[C@H]4CC(=O)O)n2)cc1
EC50 [1]: 7010 nM | EC50 [2]: 1390 nM | EC50 [3]: 12 nM

Reference: ChEMBL document CHEMBL1139054, “Indanylacetic acid derivatives carrying aryl-pyridyl and aryl-pyrimidinyl tail groups--new classes of PPAR gamma/delta and PPAR alpha/gamma/delta agonists” (Bioorg Med Chem Lett, 2007)
